Sampled rows, rich in hits. Any-hit rate of the full collection: about 0.29%.
PKA-R1A activ = PKA-R1A complex activation | P00514+P68181 | PKA-R1A dissociation, Cy5-IP20 fluorescence polarization; scaled: DMSO 0%, 113 µM cGMP 100% | activation, % at 11.4 µM | 340,000 compounds, 0.083% hits;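 active = percent activation above the mean of all tested compounds plus 3 SD, cut at about 19% in these data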;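 also: higher means more PKAc released from R1A so a rise in polarization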
proCasp3 act = activators of human procaspase-3; P42574; recombinant procaspase-3 D3A, Ac-DEVD-pNA absorbance 405 nm; activation, % at 8.5 µM; 330,000 compounds, 0.11% hits; AID 463141;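 active = activation above the mean of all tested compounds plus 3 SD, cut at about 21% in these data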;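 also: 0% = DMSO alone and 100% = DMSO wells spiked with extra 5 µM PC-3 D3A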
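System: Procaspase-3 D3A mutant. Medium: Zinc-free 300 mM NaCl, 50 mM HEPES, 0.01% Triton X-100. Schedule: 1 h preincubation plus 2 h reaction at 25 °C. Measured by: 405 nm absorbance of p-nitroaniline, reads at 0 and 120 min. Read-out: percent activation relative to control range.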
PKA-R2B activ = activates the human PKA-R2B holoenzyme complex; 340,000 compounds, 0.079% hits; PKA-R2B holoenzyme dissociation, Cy5-IP20 fluorescence polarization; R2B truncated from residue 108, S112A mutant; 0% DMSO only, 100% 113 µM cGMP; P22694+P31323; activation, % at 11.4 µM; AID 504700;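 active = activation above a cutoff set at the mean over all compounds plus 3 SD, cut at about 18% in these data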;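 also: higher means more holoenzyme dissociation and a rise in polarization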
Target sequence (P31323 whole entry, looked up, other chains not shown, the tested form may be a part): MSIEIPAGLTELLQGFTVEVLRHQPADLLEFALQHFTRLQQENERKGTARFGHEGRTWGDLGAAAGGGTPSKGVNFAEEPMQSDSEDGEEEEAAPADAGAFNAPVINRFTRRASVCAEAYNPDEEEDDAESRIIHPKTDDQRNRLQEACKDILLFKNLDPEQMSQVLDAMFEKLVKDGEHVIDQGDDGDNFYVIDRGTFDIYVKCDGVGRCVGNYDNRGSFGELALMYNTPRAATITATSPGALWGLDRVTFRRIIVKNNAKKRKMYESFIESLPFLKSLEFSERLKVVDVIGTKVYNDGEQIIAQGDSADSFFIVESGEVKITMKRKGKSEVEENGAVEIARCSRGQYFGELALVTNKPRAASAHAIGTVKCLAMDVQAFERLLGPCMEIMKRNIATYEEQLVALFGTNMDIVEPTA
proCasp7 act = counter-screen for procaspase-3 activators: activators of human procaspase-7 | AID 463210 | 330,000 compounds, 0.093% hits | P55210 | activation, % at 8.5 µM | recombinant procaspase-7, Ac-DEVD-pNA absorbance 405 nm; D23A/D198A/D206A triple mutant, cannot self-cleave; scale: DMSO 0, 5 µM enzyme 100;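 active = percent activation above the screen-wide mean plus 3 SD, cut at about 25% in these data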
Target sequence (P55210 whole entry D23A/D198A/D206A): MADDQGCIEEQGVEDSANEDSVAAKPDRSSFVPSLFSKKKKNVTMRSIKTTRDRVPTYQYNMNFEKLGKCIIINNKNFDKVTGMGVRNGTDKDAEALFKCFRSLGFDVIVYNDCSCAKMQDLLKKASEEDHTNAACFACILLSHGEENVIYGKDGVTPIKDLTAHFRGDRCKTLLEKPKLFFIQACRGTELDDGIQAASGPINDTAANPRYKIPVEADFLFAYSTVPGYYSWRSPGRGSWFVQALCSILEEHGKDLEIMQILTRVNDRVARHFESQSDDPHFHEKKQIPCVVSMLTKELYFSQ
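Replicates: singlicate. Assay system: Procaspase-7 triple mutant (PC-7 D3A). Signal: 405 nm absorbance of p-nitroaniline. Times: 1 h preincubation, 2 h reaction. Buffer or medium: Zinc-free HEPES pH 7.4 with 300 mM NaCl, 0.01% Triton X-100. Also added: DEVD-pNA substrate. Benchmarks: DMSO wells as 0%, DMSO with 5 µM added PC-7 as 100%.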
proCasp7 act trip = counter-screen for procaspase-3 activators: activators of human procaspase-7 | 210 tested, under 10 active | shares compounds with proCasp3 act | recombinant procaspase-7, Ac-DEVD-pNA absorbance; asp23/198/206-to-Ala mutant, cannot self-cleave | AID 488941 | activation, % at 8.5 µM;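 active = mean activation above a set limit taken from an earlier procaspase-7 screen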;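 also: 0% = DMSO wells and 100% = DMSO plus 5 µM procaspase-7 enzyme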
proCasp3 confirm = procaspase-3 (human) activation, confirmed; shares compounds with proCasp3 act; recombinant PC-3 D3A, Ac-DEVD-pNA absorbance 405 nm; 100% is higher-enzyme control; activation, % at 8.5 µM; 210 compounds, 10% hits;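 active = mean activation above a set limit carried over from the earlier primary screen, cut at about 22% in these data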
An asterisk follows results filed as active; / = no result given.

SMILES | PKA-R1A activ | proCasp3 act | PKA-R2B activ | proCasp7 act | proCasp7 act trip | proCasp3 confirm
COc1ccc(C(=O)NCc2cn3c(C)csc3n2)cc1OC | -8.0 | 0.3 | -12.6 | 6.2 | / | /
Cc1ccc(S(=O)(=O)N(CC(=O)N2CCC(C)CC2)c2ccccc2)cc1 | -13.0 | 22.9* | 6.7 | 0.7 | 2.3 | 4.9
COCCN(C(=O)CSCC(=O)Nc1ccc(C)cc1)c1c(N)n(CC(C)C)c(=O)[nH]c1=O | -8.0 | 60.5* | -3.6 | 5.5 | 2.1 | 5.2
CCOC(=O)c1ccc(NC(=O)Cn2nnc(-c3ccccc3F)n2)cc1 | 3.7 | 1.6 | 1.4 | 7.9 | / | /
COc1ccc(C2=NN(c3ccc(C=O)cc3)C(c3ccccc3)C2)cc1 (stereo not given) | / | -51.7 | / | -51.1 | / | /
COc1ccc(C2CC(c3cccc(F)c3)=NN2c2ccc(S(N)(=O)=O)cc2)cc1 (stereo not given) | -12.0 | 37.4* | -7.5 | 20.5 | -21.8 | -11.6
COc1cc2c(cc1CN1CCN(C(=O)c3cc(OC)c(OC)c(OC)c3)CC1)OCO2 | 6.2 | 6.7 | 2.6 | -15.1 | / | /
CCOc1ccccc1NC(=O)COc1coc(CN2CCc3ccccc3C2)cc1=O | -9.5 | 21.6* | 2.9 | 7.1 | 3.1 | 6.0
Cc1ccc(N2CC(C(=O)Nc3ccc(S(=O)(=O)NCC4CCCO4)cc3)CC2=O)cc1 (stereo not given) | 6.6 | 8.7 | -2.0 | 2.4 | / | /
CCN1CCN(c2ncnc3c2sc(=S)n3-c2ccccc2)CC1 | -2.1 | 22.7* | 0.3 | 6.2 | 1.8 | 4.1
COC(=O)C1C(O)=C(C=Nc2ccccc2)C(=O)CC1(C)C (stereo not given) | 1.3 | 4.3 | -1.9 | 5.8 | / | /
CC(=O)NCCc1nc2ccccc2n1Cc1ccc(C)cc1 | -2.9 | 29.1* | -6.4 | 1.6 | 1.5 | 7.8
CCN(CC)S(=O)(=O)c1cc(C(=O)OCC(=O)Nc2cccc(C)c2C)ccc1F | 4.0 | -2.5 | 3.5 | -5.6 | / | /
Cc1nc(C)c(C(=O)N(c2ccccc2F)C(C(=O)NCC2CCCO2)c2ccccc2)s1 (stereo not given) | 4.1 | -11.9 | 10.4 | 3.9 | / | /
CCOC(=O)c1cc(-c2ccc(/C=N\n3cnnc3)o2)ccc1Cl | 1.9 | 28.7* | -8.4 | 24.8 | 0.8 | 1.9
CCCCOn1c(C)c(C(=O)OCC)c2c3nonc3ccc21 | -13.3 | 24.3* | 3.4 | 21.6 | 13.4 | 25.2*
O=C(Nc1cccc(O)c1)C1CC(c2cccc(Br)c2)=NO1 (stereo not given) | 7.2 | 5.9 | -5.3 | 10.5 | / | /
COc1ccc(/C=N/NC(=S)NCc2ccccc2)cc1OC | -12.1 | 9.4 | -8.7 | -2.3 | / | /
CN1CCN(c2nc(N3CCN(CCO)CC3)nc3ccccc23)CC1 | 1.0 | -1.7 | 0.3 | 3.0 | / | /
CCOC(=O)CC(=O)CSc1nc2sc(C)cc2c(=O)n1Cc1ccco1 | -3.8 | 59.1* | -8.3 | 0.0 | -2.2 | -0.7
O=C(NC1CCCCCC1)C1CC(=O)N(c2ccc(Cl)cc2)C1 (stereo not given) | -5.1 | -9.6 | -7.0 | -15.0 | / | /
O=C1OCCN1C(=O)[C@H]1[C@H](c2ccc(Cl)cc2)C(c2ccccc2)=NN1c1ccc(Br)cc1 | -9.6 | 28.0* | -4.5 | 24.0 | -20.2 | -10.4
Cc1cccc(C2=NN(c3ccccc3)[C@H](CO)[C@H]2c2ccc(Cl)cc2)c1 | -4.2 | 19.1 | -7.3 | 8.5 | / | /
O=C1OCCN1C(=O)[C@H]1[C@H](c2ccc(F)cc2)C(c2cccc(Cl)c2)=NN1c1ccccc1 | 7.7 | 6.6 | 0.5 | 2.3 | / | /
COc1ccc(C2CC(c3ccc(F)cc3)=NN2c2ccccc2)cc1OC (stereo not given) | -1.4 | -0.6 | -3.0 | -11.4 | / | /
SMILES | PKA-R1A activ | proCasp3 act | PKA-R2B activ | proCasp7 act | proCasp7 act trip | proCasp3 confirm
CC(C)c1ccc(-n2nc3ccc(N)cc3n2)cc1 | -1.2 | 30.6* | -16.6 | 22.9 | -18.1 | 2.6
CCN1CCN(Cc2nnc(-c3ccccc3)o2)CC1 | 1.2 | -1.5 | -5.2 | 7.2 | / | /
O=C(Cn1c2ccccc2c(=O)c2ccccc21)Nc1ccccc1F | 5.1 | 28.1* | 4.8 | -11.6 | -21.0 | -14.1
CCOc1ccc(-n2ccnc2)nn1 | 2.2 | 7.3 | 0.1 | 7.5 | / | /
CCOc1ccc(N/C=C/C(=O)c2ccc(OC)c(OC)c2)cc1 | 1.1 | -1.4 | -7.3 | 4.4 | / | /
COC(=O)[C@H](Cc1ccccc1)NC(=O)[C@@]1(C)C[C@@H]1[C@@H](NC(=O)OCc1ccccc1)c1ccccc1 | 0.4 | -2.9 | 0.4 | -3.3 | / | /
Cc1nc2c(sc3nc(N4CCOCC4)c4c(c32)CC(C)(C)OC4)c(-c2ccc(Cl)cc2)c1C(=O)O | 0.3 | 26.1* | 11.0 | -9.2 | -7.7 | -4.6
OC[C@@H]1[C@@H](c2ccccc2)C(c2cccc(Cl)c2)=NN1c1ccccc1 | -12.3 | 18.2 | -3.7 | 7.8 | / | /
CC(=O)c1cccc(NS(=O)(=O)c2ccc(N/C=C\C(=O)c3ccc(C)cc3)cc2)c1 | 7.1 | 37.9* | -0.7 | 22.2 | -0.9 | 1.0
Cc1cccc(C2=NN(c3ccccc3)[C@H](CO)[C@H]2c2ccc(F)cc2)c1 | 2.9 | 25.2* | -4.5 | 12.3 | -20.8 | -14.2
Fc1ccc(-n2c(Cc3ccccc3)nnc2SCc2nc(-c3cccs3)no2)cc1 | -10.9 | 9.5 | -13.4 | -8.9 | / | /
NC(=O)c1c(NC(=O)c2ccccc2F)sc2c1CCCC2 | 3.2 | 37.3* | -0.2 | -19.6 | -20.7 | -66.1
Cc1cc(=O)oc2cc(O)ccc12 | -0.9 | 24.4* | -1.6 | 19.6 | -21.4 | -12.5
C=CCN(c1ccccc1OC)S(=O)(=O)c1cccc(C(=O)OCC(=O)c2c[nH]c3ccccc23)c1 | -9.1 | 21.9* | 7.3 | -14.2 | 2.9 | 3.3
C=Cn1cc[n+](CC(=O)c2cc(C(C)(C)C)c(O)c(C(C)(C)C)c2)c1 | 2.9 | -8.5 | -16.5 | -3.1 | / | /
COc1ccc2oc(C(=O)OCC(=O)Nc3cc(S(=O)(=O)N4CCOCC4)ccc3OC)c(C)c2c1 | -1.0 | 21.8* | -12.4 | 5.9 | 0.2 | 0.7
Cn1c(-c2ccc(C=O)s2)nc2c3ccccc3c3ccccc3c21 | 0.6 | 46.1* | -5.1 | -22.8 | -20.9 | -13.6
O=C(O)c1ccc(N2N=C(c3ccccc3)CC2c2ccccc2)cc1 (stereo not given) | -1.6 | 3.6 | -3.0 | -4.9 | / | /
N#Cc1ccc(/C=C\c2nccc3c2[nH]c2ccccc23)cc1 | 1.6 | 48.0* | 1.3 | 0.7 | -20.9 | -14.4
Cc1c(CCC(=O)NCCCN2CCCC2=O)c(=O)oc2cc(O)ccc12 | 6.3 | 26.5* | 6.3 | 19.3 | -20.9 | -14.0
COc1ccccc1Nc1nc2c(C)cccc2cc1C#N | -2.5 | 39.8* | -6.8 | 18.0 | 79.9* | 93.9*
C=CCn1c(O)c(N=NC(=S)Nc2cccc(OC)c2)c2ccccc21 | 0.8 | 34.0* | 3.9 | -8.1 | -5.5 | 5.7
